Bioassay records from PubChem BioAssay.
Ins promoter up – MIN6 insulin promoter up-regulation; MIN6 insulin promoter-GFP reporter, high-content imaging; stronger effect = higher value; z-score at 5 µM; 190,000 compounds, 0.3% hits;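 active = z-score above 3 at 5 µM with at least 500 cells counted in the well; inconclusive = wells under 500 cells, flagged as cytotoxic or low count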
WT yeast gro inh – growth inhibition of WT yeast, mitochondrial fusion screen; mitochondrial fusion phenotypic screen, WT strain; inhibition, % at 10 µM; 190,000 compounds, 2.1% hits; in the data active = inhibition above about 58%; tested in S. cerevisiae
Rad51 HR inh – blocks human Rad51 in homologous recombination; Q06609; 200,000 compounds, 0.085% hits; hRad51 DNA strand exchange, fluorescence dequenching; inhibition, % at 10 µM;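 active = inhibition above 40% at the single screening dose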;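 also: 0% = DMSO control wells and 100% = blanks with heterologous ssDNA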
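System: hRad51 filaments on single-stranded DNA; reagent: Fluorescein- and BHQ1-tagged 47-mer duplex; compound dosing: one concentration, 10 µM final; timing: filaments 15 min 37 °C, then compound 30 min; measured by: fluorescein emission 520 nm, excitation 485 nm; benchmarks: per-plate controls and blanks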
SKKanGAS inh – SKKanGAS growth inhibition; S. pyogenes SKKanGAS, kanamycin growth, BacTiter-Glo, 6 h; AID 1662; 300,000 compounds, 1.3% hits; inhibition, % at 7.5 µM;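 active = mean replicate score, as percent of positive control median, at least 50; inconclusive = mean below 50 but one replicate at or above 50; inactive = mean and every replicate below 50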;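 also: strain carries kanamycin resistance gene driven by streptokinase promoter and grows in 40 µg/ml kanamycin; loss of luminescence reflects streptokinase promoter inhibition or plain growth inhibition; 0% = median of DMSO wells and 100% = positive control at its reference dose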
Autophagy HCS – modulators of autophagy | MEF GFP-LC3 puncta imaging; test concentration mostly 10 µM | AID 463193 | 190,000 compounds, 0.98% hits | calls only at 10 µM (by protocol);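 active = percentage of spot-positive cells more than 3 SD above its plate mean, without a fluorescence outlier flag or 80% toxicity; inconclusive = no clear call, values can overlap the other calls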;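 also: spot-positive cell cutoff set from DMSO-treated cells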
Cl transport mod – modulates chloride dependent transport by human KCC2; Q9H2X9; KCC2 cells, thallium flux FluoZin-2 fluorescence; B-score of Tl+ flux slope (higher = more flux/activation; lower = inhibition) at 10 µM; 190,000 compounds, 2.2% hits; AID 1456;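 active = thallium flux slope and its plate-corrected score both differing from the plate sample mean at a set confidence after two filtering rounds, in either direction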;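 also: slope of fluorescence scaled to starting intensity during 10 to 20 s after thallium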
Target sequence (Q9H2X9 whole entry, looked up): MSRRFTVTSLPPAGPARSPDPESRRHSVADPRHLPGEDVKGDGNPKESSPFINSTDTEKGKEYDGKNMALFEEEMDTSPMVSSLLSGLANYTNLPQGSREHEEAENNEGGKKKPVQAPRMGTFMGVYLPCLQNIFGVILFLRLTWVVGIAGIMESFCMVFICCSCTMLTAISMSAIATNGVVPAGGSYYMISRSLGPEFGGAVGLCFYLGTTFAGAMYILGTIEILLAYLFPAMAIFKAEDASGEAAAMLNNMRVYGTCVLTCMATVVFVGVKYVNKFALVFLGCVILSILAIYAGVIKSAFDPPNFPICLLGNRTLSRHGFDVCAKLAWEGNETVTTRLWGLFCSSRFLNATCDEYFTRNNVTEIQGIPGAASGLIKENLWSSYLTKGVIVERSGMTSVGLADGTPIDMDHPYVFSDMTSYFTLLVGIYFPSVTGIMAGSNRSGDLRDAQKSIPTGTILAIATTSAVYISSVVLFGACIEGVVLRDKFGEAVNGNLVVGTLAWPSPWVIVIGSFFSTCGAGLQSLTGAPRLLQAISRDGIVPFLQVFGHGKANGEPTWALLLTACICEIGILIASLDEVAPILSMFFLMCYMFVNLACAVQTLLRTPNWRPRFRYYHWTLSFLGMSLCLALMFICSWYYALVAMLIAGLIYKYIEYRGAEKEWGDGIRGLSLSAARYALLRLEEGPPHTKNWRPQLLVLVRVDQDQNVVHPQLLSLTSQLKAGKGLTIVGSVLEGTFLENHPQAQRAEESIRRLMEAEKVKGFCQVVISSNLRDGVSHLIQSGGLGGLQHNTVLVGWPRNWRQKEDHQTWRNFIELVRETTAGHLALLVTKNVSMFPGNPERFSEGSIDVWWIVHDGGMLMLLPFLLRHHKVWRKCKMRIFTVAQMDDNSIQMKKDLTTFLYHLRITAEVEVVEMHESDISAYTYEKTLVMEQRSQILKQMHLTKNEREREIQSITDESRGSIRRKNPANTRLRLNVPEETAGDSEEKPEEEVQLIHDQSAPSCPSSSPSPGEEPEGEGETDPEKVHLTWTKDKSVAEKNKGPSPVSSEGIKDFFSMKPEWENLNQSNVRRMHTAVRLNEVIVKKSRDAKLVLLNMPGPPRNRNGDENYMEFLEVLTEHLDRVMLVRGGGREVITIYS
The depositor's hits bear a star; i = inactive; ? = inconclusive; . = no result shown; + = active, no number. A selection: hits, their analogues and other compounds. The true share with any hit is near 4.2%.

SMILES	Ins promoter up	WT yeast gro inh	Rad51 HR inh	SKKanGAS inh	Autophagy HCS	Cl transport mod
O=[N+]([O-])c1ccc(C(O)CSC(=S)N2CCCCC2)cc1 (centres undefined)	.	.	.	17.7	.	.
CCOc1cc(N2CCOCC2)c(OCC)cc1NC(=O)COC(=O)/C=C/c1ccc(OC(F)F)cc1	.	.	.	-8.3	.	.
COc1ccc(C(=O)Nc2nnc(-c3cccs3)s2)cc1	0.41	9.7	6.6	-0.2	+	0.0677
Cc1cc(C)c(C#N)c(SCC2COc3ccccc3O2)n1 (centres undefined)	3.48*	51.8	0.5	45.7	i	-1.93
Cc1cccc(N(C(=O)CCC(=O)Nc2ccccn2)C(C(=O)NC(C)C)c2ccc(F)cc2)c1 (centres undefined)	.	.	.	7.8	.	.
O=c1[nH]ncc(N2CCN(Cc3ccccc3)CC2)c1Cl	-0.98	-16.6	33.3	-14.6	i	-0.568
O=C1N/C(=N\N=C\c2cccnc2)SC1Cc1ccc(SC(F)F)cc1 (centres undefined)	.	52.8	-0.7	92.9*	i	-1.14
C/C(N)=C(/C#N)C(=O)COC(=O)c1cc(S(=O)(=O)N2CCCCC2)ccc1C	-0.21	94.8*	.	3.2	i	-0.279
CCOc1ccc(NS(=O)(=O)c2cc(NC(=O)c3ccc(C)cc3)ccc2Cl)cc1	0.84	36.5	-3.1	60.5*	i	0.265
Cc1ccc(-c2ccc(OC(=O)c3ccc(=O)[nH]c3)c(C)c2)cc1	.	.	.	30.4	.	.
Cc1ccc(S(=O)(=O)Nc2ccc3c(c2)C(=O)NC3=O)cc1[N+](=O)[O-]	.	.	.	-3.1	.	.
COC(=O)CSc1ncnc2c1cnn2Cc1ccccc1	-0.27	-8.0	1.8	5.5	i	-0.0867
CC1CCc2[nH]nc(C(=O)O)c2C1 (centres undefined)	0.69	16.1	-3.4	6.9	i	0.224
COc1ccc(/C=C/C(=O)NC(=S)Nc2ccc(C(=O)O)cc2)cc1	0.26	-0.6	-16.5	1.9	i	-0.809
O=C(NNC(=O)c1cc(-c2ccc(Cl)cc2)nc2ccccc12)c1csc(N2CCOCC2)n1	.	.	.	59.7*	.	.
O=C(/C=C/c1ccc(Cl)cc1)c1ccc([N+](=O)[O-])o1	.	.	.	-6.1	.	.
CCOc1cc(C2Nc3ccccc3C(=O)N2c2ccccc2OC)ccc1O (centres undefined)	0.38	73.5*	-1.3	9.1	i	-0.211
Nc1ccc2nc(CN3CCOCC3)[nH]c2c1	.	65.7*	.	1.9	i	-0.501
Brc1cccc(CSc2nnc(-c3ccncc3)o2)c1	-0.25	19.9	.	.	i	-0.324
O=C(c1cccc(COc2ccc(Cl)cc2Cl)c1)N1CCN(c2ccccn2)CC1	0.25	77.1*	4.4	53.1*	i	-1.45
Cc1ccc(N/N=C(\Cc2nc3ccccc3[nH]2)c2ccccc2)cc1	-0.06	16.9	.	.	i	0.379
Cc1ccc(C(=O)Nc2ccccc2C(=O)Nc2ccccn2)cc1Cl	.	.	.	12.6	.	.
COc1cccc(NC(=O)CN(C)C(=O)c2oc3c(ccc4ccccc43)c2C)c1	.	.	.	36.3	.	.
CCCc1cc(-c2n[nH]c(=S)n2CC(C)C)cs1	-0.17	62.4*	10.3	-1.2	i	15.6*
Cn1cc(C(=O)c2ccccc2)cc1-c1nc2ccccc2n1C	0.23	0.9	-1.9	1.0	i	-0.106
SMILES	Ins promoter up	WT yeast gro inh	Rad51 HR inh	SKKanGAS inh	Autophagy HCS	Cl transport mod
CCCn1c(=O)c(C(=O)N/N=C/c2ccc(F)cc2)c(O)c2ccccc21	.	.	.	103.1*	.	0.0315
COc1ccc(-c2cc3nc4c(c(N5CCC6(CC5)OCCO6)n3n2)CCC4)cc1	-0.93	0.5	-4.5	7.4	i	-0.815
Cc1ccc(NC(=O)/C(C#N)=C/c2ccc(C)s2)c(C)c1	2.39	-9.1	-35.2	-11.7	+	0.0393
CCOC(=O)c1cnn(-c2sc(C(=O)OCC)c(C)c2C(=O)OCC)c1N	.	.	-3.5	27.8	i	43.2*
Cn1c(CNC(=O)CCNC(=O)c2ccc(F)c(F)c2)cc(=O)n(C)c1=O	.	.	.	-7.3	.	.
COc1ccc(C(=O)C(CN2CCOCC2)c2ccccc2)cc1F (centres undefined)	0.13	61.4*	-1.1	1.4	i	.
C[C@H]1[C@H](C)CC[C@]2(C(=O)O)CC[C@]3(C)C(=CC[C@@H]4[C@@]5(C)C[C@@H](O)[C@H](O)C(C)(C)[C@@H]5CC[C@]43C)[C@H]12	0.24	4.2	11.9	102.9*	i	-1.73
O=C(NCCc1nc2ccccc2[nH]1)c1cc([N+](=O)[O-])cc([N+](=O)[O-])c1	1.04	-15.7	1.5	0.9	i	-1.2
c1ccc(-c2nc(NCc3cccs3)c3ccccc3n2)cc1	.	.	.	16.0	.	.
CSc1ccc(CN2CCC(CO)(Cc3ccc(Cl)cc3)CC2)cc1	.	67.2*	-33.7	-3.4	+	-1.01
COc1cccc(/C=N/NC(=O)c2cc(-c3cccn3C)n[nH]2)c1	-0.58	-2.5	-1.7	3.6	i	-0.118
O=c1c(C(c2ccccc2)c2c(O)sc3ccccc3c2=O)c(O)sc2ccccc12	.	-11.5	-0.4	97.0*	i	20.7*
Cc1ncoc1C(=O)N1CCCC(N2CCN(c3cccc(C(F)(F)F)c3)CC2)C1 (centres undefined)	.	.	.	0.0	.	.
CNc1nc(Nc2ccc(C)c(Cl)c2)c2cnn(C)c2n1	.	.	.	-2.1	.	.
Cc1ccc(C(=O)N(CCCN(C)C)c2nc3ccc(Cl)cc3s2)cc1C	-0.37	89.5*	-9.9	-13.1	i	-0.301
CCC(=O)NC(=S)Nc1ccc(NC(=O)COc2ccc(Cl)cc2Cl)cc1	.	.	-0.9	12.1	i	0.188
Oc1ccc(/C=N/N2CCN(C3c4ccccc4-c4ccccc43)CC2)c(O)c1	.	98.0*	-1.6	-1.5	i	0.876
Cc1ccc(NC(=O)c2ccc(C#CC3(O)CCCCC3)cc2)cc1C	0.09	-19.9	-2.8	50.5*	i	.
Cc1ccc(-n2cc(CN(C)Cc3ncc[nH]3)c(-c3cccc(C)c3)n2)cc1	.	58.7*	4.2	-3.2	i	.
O=C(CS(=O)(=O)Cc1ccccc1)NCc1ccccc1Cl	.	.	.	15.3	.	.
O=C(/C=C/C=C/c1ccccc1)CC1(O)C(=O)N(CCc2ccccc2)c2ccccc21 (centres undefined)	-0.66	60.2*	.	24.3	i	0.391
CCc1ccccc1S(=O)(=O)Cc1ccc(C(=O)N2CCN(c3ccccc3OC)CC2)o1	0.57	11.9	-3.8	-4.9	+	-2.4
S=C(NCc1ccccc1)NC1CCCc2ccccc21 (centres undefined)	-1.14	71.6*	7.0	14.8	i	-0.668
O=C(c1ccc2nc(Cc3ccccc3F)oc2c1)N1CC[C@H](O)C1	.	.	.	-3.4	.	.
